ChEMBL document CHEMBL4359879, “Synthesis and evaluation of 2-carboxy indole derivatives as potent and selective anti-leukemic agents” (Eur J Med Chem, 2019)
Active and inactive are the calls of the source. The rule behind the calls is not given here.

Tests used:
T-cell = assay: Cytotoxicity against phytohemagglutinin and interleukin-2-stimulated T-lymphocytes (unknown origin) up to 100 uM after 48 hrs by MTT assay; type: cell-based
Method in brief: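 Post-ficoll lymphocytes from healthy donors were grown in RPMI-1640 with 10% FBS and stimulated overnight with phytohemagglutinin (25 µL/mL) plus IL-2 (50 U/mL). They were then exposed to decreasing concentrations for 48 h. Viability was measured by MTT (0.5 mg/ml final, 4 h), with SDS/HCl solubilization and absorbance at 570/620 nm, as survival relative to controls.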

HL-60 [1] = assay: Effect on human HL60 cells assessed as fold change in NPIPB8 gene expression at 1.085 uM incubated for 6 hrs by microarray-based method; type: functional
Method in brief: (§1)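 HL60 cells were treated in triplicate with 1.085 µM or vehicle for 6 h. Total RNA was extracted with on-column DNase treatment and profiled on expression arrays.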

HL-60 [2] = assay: Induction of differentiation in human HL60 cells assessed as increase in CD14 positive cells incubated for 48 hrs by 7-AAD staining-based flow cytometric analysis; type: functional, cell-based
Method in brief: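 Vitamin D3 at 100 nM and ATRA at 2 μM served as positive controls. Stained with APC anti-CD11b and PE anti-CD14 for 30 min at 4 °C, then 7-AAD.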

RS4-11 [3] = assay: Induction of cell cycle arrest in human RS4:11 cells assessed as effect on S phase at 300 nM incubated for 18 hrs by BrdU/propidium iodide staining based flow cytometric analysis; type: functional
Method in brief: (§2)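 RS4;11 cells treated with 300 nM or DMSO vehicle for 18 h, then pulsed with 10 μM BrdU for 1 h. Harvested cells immunostained for BrdU/PI (cell cycle), γH2AX (DNA damage) and PARP (apoptosis). Multicolor flow cytometry gated G1, sub-G2-like, G2/M and sub-G0/G1 populations.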

HL-60 [4] = assay: Effect on human HL60 cells assessed as fold change in NMNAT1 gene expression at 1.085 uM incubated for 6 hrs by microarray-based method; type: functional; method in brief: as §1
HL-60 [5] = assay: Induction of cell cycle arrest in human HL60 cells assessed as accumulation of cells at G2/M phase at EC50 by PI staining based flow cytometric analysis; type: functional; conditions: TDE = time-dependent effect
Tubulin (Homo sapiens) [6] = target: T1, Tubulin (Homo sapiens) (UniProt P68371+Q9H4B7+P0DPH7+P68366+Q13509+Q71U36+P04350+Q3ZCM7+P07437+P68363+Q9BQE3+Q6PEY2+Q13885+Q9BVA1+Q9BUF5); assay: Induction of microtubule network depolymerization in human HeLa cells assessed as fragmented centrosomal material at 500 nM incubated for 18 hrs by DAPI staining based fluorescence microscopic method; type: cell-based
Method in brief: (§3)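 HeLa cells (100,000/mL) cultured overnight on glass-bottom dishes, then exposed to 500 nM or 1 μM, or DMSO, for 18 h. Permeabilized (0.5% Triton X-100) and fixed (3.7% formaldehyde). Stained overnight at 4 °C with anti-β-tubulin, then Alexa Fluor 647 secondary for 1 h at room temperature, and DAPI 1 μg/mL for 10 min. Examined by fluorescence microscopy.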

HL-60 [7] = assay: Effect on human HL60 cells assessed as fold change in ARL17B gene expression at 1.085 uM incubated for 6 hrs by microarray-based method; type: functional; method in brief: as §1
HL-60 [8] = assay: Effect on human HL60 cells assessed as fold change in TM2D3 gene expression at 1.085 uM incubated for 6 hrs by microarray-based method; type: functional; method in brief: as §1
HL-60 [9] = assay: Effect on human HL60 cells assessed as fold change in ZNF79 gene expression at 1.085 uM incubated for 6 hrs by microarray-based method; type: functional
HL-60 [10] = assay: Induction of cell cycle arrest in human HL60 cells assessed as accumulation of cells at S phase at EC50 incubated for 18 hrs by PI staining based flow cytometric analysis (reference value: 19.0%); type: functional
Tubulin (Homo sapiens) [11] = target: T1, Tubulin (Homo sapiens); assay: Induction of microtubule network depolymerization in human HeLa cells at 1 uM incubated for 18 hrs by DAPI staining based fluorescence microscopic method; type: cell-based; method in brief: as §3
HL-60 [12] = assay: Induction of apoptosis in human HL60 cells at 300 nM incubated for 18 hrs by Annexin V-FITC/propidium iodide staining-based flow cytometric analysis; type: functional, cell-based
Method in brief: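 CEM, HL60 or RS4;11 cells (5×10^5) treated with 300 nM or vehicle for 18 h. Stained with FITC-Annexin V in binding buffer for 15 min at 37 °C, then PI (5 μg/mL) for 3 min. Analyzed by flow cytometry.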

HL-60 [13] = assay: Effect on human HL60 cells assessed as increase in p53 protein expression at 300 nM incubated for 15 to 360 mins by Western blot analysis; type: functional, cell-based
Method in brief: (§4)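 Leukemia cells (RS4;11, CEM, HL60) treated with 300 nM for 0, 15, 30, 60 and 360 min. Western blotting for β-tubulin and p53, with lamin B1 as loading control and chemiluminescent detection.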

HL-60 [14] = assay: Effect on human HL60 cells assessed as fold change in FOXJ2 gene expression at 1.085 uM incubated for 6 hrs by microarray-based method; type: functional; method in brief: as §1
HL-60 [15] = assay: Effect on human HL60 cells assessed as fold change in C14orf180 gene expression at 1.085 uM incubated for 6 hrs by microarray-based method; type: functional; method in brief: as §1
HL-60 [16] = assay: Effect on human HL60 cells assessed as fold change in GPSM2 gene expression at 1.085 uM incubated for 6 hrs by microarray-based method; type: functional; method in brief: as §1
Tubulin (Homo sapiens) [17] = target: T1, Tubulin (Homo sapiens); assay: Inhibition of tubulin polymerization in human RS4:11 cells at 300 nM by Western blot analysis; type: cell-based; conditions: TDE = time-dependent effect; method in brief: as §4
HL-60 [18] = assay: Effect on human HL60 cells assessed as fold change in CRADD gene expression at 1.085 uM incubated for 6 hrs by microarray-based method; type: functional; method in brief: as §1
HL-60 [19] = assay: Effect on human HL60 cells assessed as fold change in SPRY1 gene expression at 1.085 uM incubated for 6 hrs by microarray-based method; type: functional; method in brief: as §1
HL-60 [20] = assay: Induction of cell cycle arrest in human HL60 cells assessed as increase in accumulation of cells at sub G1 phase at EC50 by PI staining based flow cytometric analysis; type: functional; conditions: TDE = time-dependent effect
HL-60 [21] = assay: Effect on human HL60 cells assessed as fold change in GDAP1 gene expression at 1.085 uM incubated for 6 hrs by microarray-based method; type: functional; method in brief: as §1
RS4-11 [22] = assay: Induction of DNA damage in human RS4:11 cells assessed as accumulation of cells at G2 phase at 300 nM incubated for 18 hrs in presence of H2AX antibody by immunofluorescent staining based flow cytometric analysis relative to control; type: functional; method in brief: as §2
HL-60 [23] = assay: Effect on human HL60 cells assessed as fold change in LSMEM1 gene expression at 1.085 uM incubated for 6 hrs by microarray-based method; type: functional; method in brief: as §1
HL-60 [24] = assay: Effect on human HL60 cells assessed as fold change in SPATA7 gene expression at 1.085 uM incubated for 6 hrs by microarray-based method; type: functional; method in brief: as §1
HL-60 [25] = assay: Effect on human HL60 cells assessed as fold change in flaw-mawbo gene expression at 1.085 uM incubated for 6 hrs by microarray-based method; type: functional
HL-60 [26] = assay: Effect on human HL60 cells assessed as fold change in KPNA1 gene expression at 1.085 uM incubated for 6 hrs by microarray-based method; type: functional; method in brief: as §1
HL-60 [27] = assay: Effect on human HL60 cells assessed as fold change in MIR4658 gene expression at 1.085 uM incubated for 6 hrs by microarray-based method; type: functional; method in brief: as §1

## COC(=O)c1[nH]c2cc(OC)ccc2c1-c1ccc(C(F)(F)F)cc1
T-cell
  Activity: Non-Toxic
HL-60 [1]
  fold change (FC): 1.5
HL-60 [2]
  Activity: Dose-dependent effect
RS4-11 [3]
  Activity: inactive
HL-60 [4]
  fold change (FC): 1.5
HL-60 [5]
  Activity: Tde
Tubulin (Homo sapiens) [6]
  Activity: Active
HL-60 [7]
  fold change (FC): -1.5
HL-60 [8]
  fold change (FC): -1.65
HL-60 [9]
  fold change (FC): -1.88
HL-60 [10]
  Activity: 8.92%
Tubulin (Homo sapiens) [11]
  Activity: Active
HL-60 [12]
  Activity: Active
HL-60 [13]
  Activity: Active
HL-60 [14]
  fold change (FC): 1.62
HL-60 [15]
  fold change (FC): 1.56
HL-60 [16]
  fold change (FC): 1.62
Tubulin (Homo sapiens) [17]
  inhibition: Tde
HL-60 [18]
  fold change (FC): 1.61
HL-60 [19]
  fold change (FC): -1.5
HL-60 [20]
  Activity: Tde
HL-60 [21]
  fold change (FC): -1.61
RS4-11 [22]
  Activity: 6.9%
HL-60 [23]
  fold change (FC): -1.69
HL-60 [24]
  fold change (FC): 1.56
HL-60 [25]
  fold change (FC): -1.62
HL-60 [26]
  fold change (FC): 1.89
HL-60 [27]
  fold change (FC): -1.72
